Results gathered from unrelated publications.
Protocols differ between the studies behind these lines.
Effect on: cell growth or viability

SMILES | cell line | method | time | quantity | value
Cc1n(Cc2ccc3ccccc3n2)cc[n+]1Cc1ccc2ccccc2c1 | HOP-92 | SRB |  | TGI | 3810 nM
CC(C)(C=O)Cc1cc(C(C)(C)C)c(O)c(C(C)(C)C)c1 | CAL-27 |  | 72 h | IC50 | > 20000 nM
c1ccc(-c2n(Cc3ccc4ccccc4c3)cc[n+]2Cc2ccc3ccccc3c2)cc1 | HOP-62 | SRB |  | TGI | 3230 nM
COc1cccc2c1C(=O)c1c(O)c3c(c(O)c1C2=O)C[C@@](O)(C(=O)CO)C[C@@H]3O[C@H]1C[C@H](N)[C@H](O)[C@H](C)O1 | MCF-10A |  | 48 h | IC50 | 1200 nM
COc1cc(-c2ccc(-c3ccc(C(=N)N)nc3)s2)cc(OC)c1OC | HOP-92 | SRB |  | GI50 | 1910 nM
COc1cc(Nc2nccc(-c3cnn4nc(OC)ccc34)n2)cc(C(F)(F)F)c1 | P31-FUJ | ATP luminescence |  | IC50 | 1100 nM
CN(C)CCOc1ccc(-c2nc(-c3ccncc3)c(-c3ccc4c(c3)CC/C4=N\O)[nH]2)cc1 | 451Lu | ATP luminescence | 72 h | EC50 | 670 nM
CCCc1n(Cc2ccc3ccccc3n2)cc[n+]1Cc1ccc2ccccc2c1 | HOP-92 | SRB |  | TGI | 1120 nM
C[C@@H](Oc1cc(-c2cnn(C3CCNCC3)c2)cnc1N)c1c(Cl)ccc(F)c1Cl | M091 | resazurin | 48 h | GI50 | 10 nM
Nc1ncnc2c1ncn2[C@@H]1O[C@H](CO)[C@@H](O)[C@@H]1O | CAL-27 |  | 72 h | IC50 | > 20000 nM
S=C([S][Au-][P+](CCCCCC[P+]([Au-][S]C(=S)n1cccn1)(c1ccccc1)c1ccccc1)(c1ccccc1)c1ccccc1)n1cccn1 | UO-31 |  |  | GI50 | 933 nM
CCc1n(Cc2ccc3ccccc3n2)cc[n+]1Cc1ccc2ccccc2n1 | HOP-92 | SRB |  | TGI | 521 nM
COc1cccc(Oc2ccccc2NC(=O)CNC(=O)c2cccc3ccccc23)c1 | UO-31 | SRB | 48 h | GI50 | 1820 nM
Cc1ccc2cncc(N3CCc4c(cc(Cn5ccnc5)cc4-c4cn(C)nc4C(F)(F)F)C3=O)c2c1 | K562 | ATP luminescence | 5 days | GI50 | 4900 nM
COc1ccc(-c2ccc(-c3ccc(C(=N)N)nc3)s2)cc1 | UO-31 |  |  | GI50 | 1640 nM
